This note sets out measurements from ChEMBL document CHEMBL3808283, “Biological Characterization and in Vivo Assessment of the Activity of a New Synthetic Macrocyclic Antifungal Compound” (J Med Chem, 2016).

For orientation: MIC means the lowest concentration found to suppress growth. Low values mean a more susceptible organism, high ones a less susceptible organism.

In brackets after ≈: the same amount, converted by molar mass. Activity calls are given as the source filed them. The calls are words filed in the database; no cut-off is given here.

Data set [1] has as its system Candida albicans. The data set can be described thus: Antifungal activity against Candida albicans isolate DSY448 harboring CDR1 deletion mutant at 10 uM by serial dilution assay. In kind it is functional, organism-based. A digest of the protocol:
(§1)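 Spot dilution assay: C. albicans cells 10-fold serially diluted from 2 × 10^7 cells/mL, with 5 µL of each dilution spotted onto YEPD agar plates containing the drug.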

Data set [2] relates to Candida albicans. The data set can be described thus: Antifungal activity against azole-susceptible Candida albicans isolate DSY294 in immunocompetent Balb/c mouse candidiasis model assessed as reduction in CFU count in kidney at 40 mg/kg/day, ip regime measured on day 7 post infection. In kind it is functional, organism-based. A digest of the protocol: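 Immunocompetent BALB/c mice, groups of 10, were injected in the lateral tail vein with 7 × 10^4 CFU of C. albicans in 200 µL saline. Drug was given ip daily at 40 mg/kg/day in DMSO/PEG 400 2:1 (0.1 mg/mL, 100 µL). Kidneys were taken on day 7, homogenized and plated on YPD agar for 2 days at 30 °C. Read-out was CFU/g; Wilcoxon rank-sum test, P<0.05.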

Data set [3] has as its system Candida albicans. Description: Antifungal activity against azole-resistant Candida albicans isolate DSY296 in immunocompetent Balb/c mouse candidiasis model assessed as reduction in CFU count in spleen at 40 mg/kg/day, ip regime measured on day 7 post infection. In kind it is functional, organism-based. A digest of the protocol:
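Immunocompetent BALB/c mice, 10 per strain group, received 7 × 10^4 CFU of C. albicans in 200 µL saline via the lateral vein. Drug was given i.p. daily at 40 mg/kg/day as a 0.1 mg/mL solution in DMSO/PEG 400 (2:1), 100 µL per dose. On day 7, spleen and kidneys were weighed, homogenized, and plated on YPD agar (2 days, 30 °C) for CFU/g. Analysis used Wilcoxon rank-sum, P<0.05.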

In data set [4] the test system is Candida albicans. The data set can be described thus: Antifungal activity against Candida albicans isolate DSY654 harboring CDR1/2 deletion mutant at 10 uM by serial dilution assay. In kind it is functional, organism-based. The procedure, abridged: as §1
Data set [5] is described as follows: Antifungal activity against Geotrichum silvicola up to 96 hrs by broth dilution assay. In kind it is functional. For orientation: Broth dilution looks for growth in wells or tubes with falling amounts of substance.
Data set [6] deals with Candida albicans. The data set can be described thus: Upregulation of orf19.4531 gene expression in Candida albicans SC5314 at 3 uM after 15 mins by microarray method relative to control. In kind it is functional. The procedure, abridged:
(§2)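 Log-phase cultures in liquid YEPD were exposed to 3 µM compound (final) for 15 or 45 min, with untreated controls sampled at the same times, in three biological replicates. Total RNA was extracted by glass-bead/phenol-chloroform disruption and integrity-checked. One-color Cy3-labelled cRNA (600 ng) was hybridized for 17 h at 65 °C to 8 × 15K arrays, and fold change was taken versus control.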

The subject of data set [7] is Candida albicans. Description: Upregulation of FCR1 gene expression in Candida albicans SC5314 at 3 uM after 15 mins by microarray method relative to control. In kind it is functional. The procedure, abridged: (§3)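 Log-phase C. albicans SC5314 in liquid YEPD exposed to 3 µM final for 15 or 45 min; untreated controls taken at the same time points. Three biological replicates. RNA extracted by glass-bead/phenol-chloroform method and integrity checked. One-color Cy3-labeled cRNA (600 ng) hybridized 17 h at 65 °C to 8 × 15K arrays. Expression expressed as fold change versus control.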

Data set [8] relates to Candida albicans. Description: Upregulation of LCB4 gene expression in Candida albicans SC5314 at 3 uM after 15 mins by microarray method relative to control. In kind it is functional. A digest of the protocol: as §3
Data set [9] deals with Candida albicans. Description: Upregulation of orf19.6873.1 gene expression in Candida albicans SC5314 at 3 uM after 45 mins by microarray method relative to control. In kind it is functional. A digest of the protocol:
as §2

The test system of data set [10] is Candida albicans. The data set can be described thus: Antifungal activity against Candida albicans 15T measured at 24 hrs by broth dilution assay. In kind it is functional. The procedure, abridged: (§4)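 EUCAST broth microdilution, including the update for non-fermenting yeasts (Cryptococcus, Geotrichum), on clinical and reference yeast isolates. Incubated at 37 °C and read at 24, 48 and 72 h. MIC taken as the lowest concentration with no visible growth. For Cryptococcus and Geotrichum, MICs were read only once growth was visible in the control row.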

Data set [11] concerns Candida parapsilosis. The data set can be described thus: Antifungal activity against Candida parapsilosis ATCC 34136 measured at 48 hrs by broth dilution assay. In kind it is functional. As to conditions: Lodderomyces parapsilosis, ATCC 34136, 48 h. A digest of the protocol:
as §4

Data set [12] concerns Candida parapsilosis. The data set can be described thus: Antifungal activity against Candida parapsilosis 64E measured at 48 hrs by broth dilution assay. As to conditions: Lodderomyces parapsilosis. In kind it is functional. A digest of the protocol:
as §4

The subject of data set [13] is Cryptococcus neoformans. The data set can be described thus: Antifungal activity against Cryptococcus neoformans measured at 24 hrs by broth dilution assay. In kind it is functional, organism-based. The procedure, abridged:
as §4

A short description of data set [14]: Antifungal activity against Geotrichum silvicola measured at 24 hrs by broth dilution assay. In kind it is functional. The procedure, abridged: as §4
The nature of data set [15]: Antifungal activity against Geotrichum silvicola measured at 48 hrs by broth dilution assay. In kind it is functional. A digest of the protocol: as §4
The test system of data set [16] is Magnusiomyces capitatus. The data set can be described thus: Antifungal activity against Geotrichum capitatum measured at 24 hrs by broth dilution assay. In kind it is functional. The procedure, abridged:
as §4

The nature of data set [17]: Chemical stability in RPMI-1640 buffer at 2 mM up to 72 hrs at 30 degC by LC-UV-MS analysis. As to conditions: 2000 µM.

Take `C/C=C/CNC(=N)NCCCCCCCCN1CCCCCCCCNC(=N)NC1=O`: the outcome in data set [1] and in [4] was inactive. Moreover, the outcome in data set [2], in data set [3], in data set [5], in data set [13], in [14] and in data set [16] was Active. Further, the “fold change (FC)” value in data set [6] worked out at 17.22; in data set [7] it was 2.86; in data set [8] it was 2.04; in [9], 1.9. In addition, the MIC in data set [10] came out at 5 µM (≈ 2.18 µg/mL); in data set [11] it was 80 µM (≈ 34.9 µg/mL); in [12], 40 µM (≈ 17.4 µg/mL); in data set [15], 10 µM (≈ 4.36 µg/mL). For the same compound, in data set [17], the Stability result is on record as “Stable”.
